# Source: ChEMBL document CHEMBL1150592, “New antimicrobial cycloartane triterpenes from Acalypha communis” (2002)
# Active and inactive are the calls of the source. No cut-off for these calls is given here.
# Legend:
# [1] = test system: Staphylococcus aureus; test: Antimicrobial activity against Staphylococcus aureus Smith infected in CD1 mouse at 64 mg/kg after 7 days; type: functional, organism-based; set-up: dose 64 mg/kg
# Method in brief: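 Female CD-1 mice weighing 20 ± 2 g were infected intraperitoneally with bacteria suspended in broth or in about 5% mucin, at an inoculum lethal to 95–100% of untreated mice within 48 h. A single drug dose was given 0.5 h after infection. Survival was scored at day 7, using five animals per dose level and three or four separate tests pooled.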
# [2] = test system: Staphylococcus aureus; test: Antimicrobial activity against Staphylococcus aureus 375 after 18 to 20 hrs by standard broth microdilution method; type: functional
# Method in brief: (§1)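 Broth microdilution in polystyrene plates. Each well held 0.1 mL of broth medium with drug at 0.03–128 μg/mL and received 5 μL of overnight broth culture adjusted to 1 × 10⁷ to 5 × 10⁷ CFU/ml. Plates were incubated 18–20 h at 37 °C. MIC was the lowest concentration with no visible turbidity. Strains came from a laboratory collection.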
# [3] = test system: Escherichia coli; test: Antimicrobial activity against Escherichia coli imp 389 after 18 to 20 hrs by standard broth microdilution method; type: functional; method in brief: as §1
# [4] = test system: Staphylococcus aureus; test: Antimicrobial activity against methicillin-resistant Staphylococcus aureus 310 after 18 to 20 hrs by standard broth microdilution method; type: functional
# Method in brief: (§2)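 Broth microdilution: 5 μL overnight culture (1 × 10⁷ to 5 × 10⁷ CFU/ml) added to 0.1 mL broth containing drug at 0.03–128 μg/mL. Incubated 18–20 h at 37 °C. MIC = lowest concentration preventing visual turbidity. Strains from an in-house laboratory collection.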
# [5] = test system: Bacillus subtilis; test: Antimicrobial activity against Bacillus subtilis PY79 after 18 to 20 hrs by standard broth microdilution method; type: functional; method in brief: as §1
# [6] = test system: Enterococcus faecium; test: Antimicrobial activity against vancomycin-resistant Enterococcus faecium 379 after 18 to 20 hrs by standard broth microdilution method; type: functional; method in brief: as §2
# [7] = test system: Staphylococcus aureus; test: Antimicrobial activity against Staphylococcus aureus Smith infected in CD1 mouse after 7 days; type: functional; conditions: 168 h
# Method in brief: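 Female CD-1 mice (20 ± 2 g) infected intraperitoneally with bacteria in broth or ~5% mucin, inoculum lethal to 95–100% of untreated mice within 48 h. Single dose given 0.5 h post-infection. Seven-day survival from three or four tests (five dose levels, five mice per level) pooled; ED50 by probit analysis.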
Compound,ED50 [1],MIC [2] [µg/mL],MIC [3] [µg/mL],MIC [4] [µg/mL],MIC [5] [µg/mL],MIC [6] [µg/mL],ED50 [7] [mg/kg]
C=C(CC[C@@H](C)[C@H]1[C@@H](O)C[C@@]2(C)[C@@H]3[C@@H](O)C[C@H]4[C@](C)(C(=O)O)[C@@H](O)CC[C@@]45C[C@@]35CC[C@]12C)C(C)C,inactive,16,> 128,> 128,16,8,
CC(C)=CCC[C@@H](C)[C@H]1C[C@H](O)[C@@]2(C)[C@@H]3CC[C@H]4[C@](C)(C(=O)O)[C@@H](O)C[C@H](O)[C@@]45C[C@@]35CC[C@]12C,,32,> 128,128,64,32,
CC1(C)S[C@@H]2[C@H](NC(=O)Cc3ccccc3)C(=O)N2[C@H]1C(=O)O [PENICILLIN G],,0.06,2,128,8,128,
CC(C)=CCC[C@@H](C)[C@H]1[C@H](O)C[C@@]2(C)[C@@H]3CC[C@H]4[C@](C)(C(=O)O)[C@@H](O)C[C@H](O)[C@@]45C[C@@]35CC[C@]12C,,32,64,64,32,8,
CN[C@H](CC(C)C)C(=O)N[C@H]1C(=O)N[C@@H](CC(N)=O)C(=O)N[C@H]2C(=O)N[C@H]3C(=O)N[C@H](C(=O)N[C@H](C(=O)O)c4cc(O)cc(O)c4-c4cc3ccc4O)[C@H](O)c3ccc(c(Cl)c3)Oc3cc2cc(c3O[C@@H]2O[C@H](CO)[C@@H](O)[C@H](O)[C@H]2O[C@H]2C[C@](C)(N)[C@H](O)[C@H](C)O2)Oc2ccc(cc2Cl)[C@H]1O [VANCOMYCIN],,,,,,,1
